Data: ChEMBL document CHEMBL3608261, “Metabolically programmed iron chelators” (Bioorg Med Chem, 2015)

Columns and labels:
[1] = tested on: Rattus norvegicus; experiment: Drug metabolism in Sprague-Dawley rat plasma assessed as parent compound and metabolite level at 300 umol/kg, sc after 4 hrs by HPLC analysis; type: ADME, organism-based; conditions: in vivo
Summary of the method: (§1)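 Rats (male Sprague-Dawley, 250–350 g) were dosed sc once with the monosodium salt, 300 µmol/kg, three animals per time point up to 8 h. Plasma came from citrated cardiac blood; liver was frozen after CO2 euthanasia. Parent and metabolites were quantified by HPLC with UV at 310 nm against linear calibration curves (detection limit 0.25 µM, linear 1–1000 µM). Data are means.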

[2] = tested on: Rattus norvegicus; experiment: Drug metabolism in Sprague-Dawley rat pancreas assessed as (S)-4'-(5-carboxypentyloxy)-DADFT level at 300 umol/kg, sc after 4 to 8 hrs by HPLC analysis; type: ADME, organism-based; conditions: in vivo
Summary of the method: (§2)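 Single sc injection in male Sprague-Dawley rats (250–350 g) of the monosodium salt at 300 µmol/kg, n=3 per time point, killed by CO2 at 0.5–8 h. Plasma came from citrated cardiac blood; organs were frozen. Homogenates were made 1:3 in 0.5 N HClO4, given a methanol rinse, held 30 min at −20 °C, centrifuged, diluted in pH 3.0 phosphate/CH3CN and filtered. RP-amide HPLC, UV 310 nm; values are means, nmol/g wet weight or µM.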

[3] = tested on: Rattus norvegicus; experiment: Toxicity in Sprague-Dawley rat assessed as histopathology at 384 umol/kg, po qd for 10 days; type: organism-based; conditions: in vivo, 240 h
Summary of the method: (§3)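 Male Sprague-Dawley rats (n=5, 375–400 g) with normal iron stores, housed singly in metabolic cages and weighed daily. Drug given po by gavage as monosodium salt once daily for 10 days, dosed in the morning after overnight fast; fed ~3 h post-drug. Euthanized day 11; CBC, serum chemistries and 25 tissues/rat for outside histopathology; age-matched untreated controls.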

[4] = tested on: Rattus norvegicus; experiment: Drug metabolism in Sprague-Dawley rat pancreas assessed as (S)-4'-(carboxymethoxy)-DADFT level at 300 umol/kg, sc after 4 to 8 hrs by HPLC analysis; type: ADME, organism-based; conditions: in vivo; summary of the method: as §2
[5] = tested on: Rattus norvegicus; experiment: Drug metabolism in Sprague-Dawley rat kidney assessed as (S)-4'-(carboxymethoxy)-DADFT level at 300 umol/kg, sc after 2 hrs by HPLC analysis; type: ADME, organism-based; conditions: in vivo; summary of the method: as §2
[6] = tested on: Sapajus apella; experiment: Iron clearing efficiency in bile duct cannulated Cebus apella assessed as clearance of iron in bile at 75 umol/kg, po measured at 3 hrs intervals for up to 48 hrs relative to control; type: functional
[7] = tested on: Rattus norvegicus; experiment: Drug metabolism in Sprague-Dawley rat liver assessed as parent compound and (S)-4'-(3-carboxypropyloxy)-DADFT level at 300 umol/kg, sc after 8 hrs by HPLC analysis; type: ADME, organism-based; conditions: in vivo; summary of the method: as §2
[8] = tested on: Rattus norvegicus; experiment: Drug metabolism in Sprague-Dawley rat pancreas assessed as parent compound level at 300 umol/kg, sc after 0.5 hrs by HPLC analysis; type: ADME, organism-based; conditions: in vivo; summary of the method: as §2
[9] = tested on: Rattus norvegicus; experiment: Drug metabolism in Sprague-Dawley rat pancreas assessed as (S)-4'-(5-carboxypentyloxy)-DADFT level at 300 umol/kg, sc after 0.5 to 8 hrs by HPLC analysis; type: ADME, organism-based; conditions: in vivo; summary of the method: as §2
[10] = tested on: Rattus norvegicus; experiment: Drug metabolism in Sprague-Dawley rat plasma assessed as parent compound and metabolite level at 300 umol/kg, sc after 8 hrs by HPLC analysis; type: ADME, organism-based; conditions: in vivo, read-out: Drug metabolism; summary of the method: as §1
[11] = tested on: Rattus norvegicus; experiment: Toxicity in Sprague-Dawley rat assessed as mortality at 384 umol/kg, po qd for 10 days; type: organism-based; conditions: in vivo, 240 h; summary of the method: as §3
[12] = tested on: Rattus norvegicus; experiment: Drug metabolism in Sprague-Dawley rat kidney assessed as (S)-4'-(3-carboxypropyloxy)-DADFT level at 300 umol/kg, sc after 0.5 to 1 hrs by HPLC analysis; type: ADME, organism-based; conditions: in vivo; summary of the method: as §2
[13] = tested on: Rattus norvegicus; experiment: Drug metabolism in Sprague-Dawley rat heart assessed as (S)-4'-(carboxymethoxy)-DADFT level at 300 umol/kg, sc after 0.5 hrs by HPLC analysis; type: ADME, organism-based; conditions: in vivo; summary of the method: as §2
[14] = tested on: Rattus norvegicus; experiment: Drug metabolism in Sprague-Dawley rat pancreas assessed as (S)-4'-(3-carboxypropyloxy)-DADFT level at 300 umol/kg, sc after 0.5 hrs by HPLC analysis; type: ADME, organism-based; conditions: in vivo; summary of the method: as §2
[15] = tested on: Rattus norvegicus; experiment: Iron clearing efficiency in bile duct cannulated Sprague-Dawley rat assessed as clearance of iron in urine at 300 umol/kg, po measured at 3 hrs intervals for up to 48 hrs relative to control; type: functional
[16] = tested on: Rattus norvegicus; experiment: Drug metabolism in Sprague-Dawley rat heart assessed as (S)-4'-(5-carboxypentyloxy)-DADFT level at 300 umol/kg, sc up to 8 hrs by HPLC analysis; type: ADME, organism-based; conditions: in vivo; summary of the method: as §2
[17] = tested on: Rattus norvegicus; experiment: Drug metabolism in Sprague-Dawley rat pancreas assessed as (S)-4'-(3-carboxypropyloxy)-DADFT level at 300 umol/kg, sc after 4 to 8 hrs by HPLC analysis; type: ADME, organism-based; conditions: in vivo; summary of the method: as §2
[18] = tested on: Rattus norvegicus; experiment: Drug metabolism in Sprague-Dawley rat kidney assessed as (S)-4'-(3-carboxypropyloxy)-DADFT level at 300 umol/kg, sc after 8 hrs by HPLC analysis; type: ADME, organism-based; conditions: in vivo; summary of the method: as §2
[19] = tested on: Rattus norvegicus; experiment: Drug metabolism in Sprague-Dawley rat liver assessed as parent compound and metabolite level at 300 umol/kg, sc after 8 hrs by HPLC analysis; type: ADME, organism-based; conditions: in vivo; summary of the method: as §1
[20] = tested on: Rattus norvegicus; experiment: Drug metabolism in Sprague-Dawley rat kidney assessed as (S)-4'-(carboxymethoxy)-DADFT level at 300 umol/kg, sc after 0.5 hrs by HPLC analysis; type: ADME, organism-based; conditions: in vivo; summary of the method: as §2
[21] = tested on: Rattus norvegicus; experiment: Drug metabolism in Sprague-Dawley rat kidney assessed as (S)-4'-(5-carboxypentyloxy)-DADFT level at 300 umol/kg, sc after 0.5 to 1 hrs by HPLC analysis; type: ADME, organism-based; conditions: in vivo; summary of the method: as §2
[22] = Performance ratio, ratio of iron clearing efficiency in […] at 75 umol/kg, po to iron clearing efficiency in bile duct cannulated Sprague-Dawley rat at 300 umol/kg, po; type: functional
Summary of the method: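 Performance ratio = mean ICE in iron-overloaded Cebus apella (75 µmol/kg) divided by mean ICE in bile duct-cannulated rats (300 µmol/kg), by the same route.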

[23] = tested on: Rattus norvegicus; experiment: Drug metabolism in Sprague-Dawley rat heart assessed as (S)-4'-(3-carboxypropyloxy)-DADFT level at 300 umol/kg, sc after 0.5 to 1 hrs by HPLC analysis; type: ADME, organism-based; conditions: in vivo; summary of the method: as §2
[24] = tested on: Rattus norvegicus; experiment: Drug metabolism in Sprague-Dawley rat kidney assessed as (S)-4'-(carboxymethoxy)-DADFT level at 300 umol/kg, sc after 1 hr by HPLC analysis; type: ADME, organism-based; conditions: in vivo; summary of the method: as §2
[25] = tested on: Rattus norvegicus; experiment: Drug metabolism in Sprague-Dawley rat plasma assessed as (S)-4'-(carboxymethoxy)-DADFT level at 300 umol/kg, sc after 8 hrs by HPLC analysis; type: ADME, organism-based; conditions: in vivo; summary of the method: as §2
[26] = tested on: Rattus norvegicus; experiment: Drug metabolism in Sprague-Dawley rat liver assessed as (S)-4'-(5-carboxypentyloxy)-DADFT level at 300 umol/kg, sc after 0.5 to 1 hrs by HPLC analysis; type: ADME, organism-based; conditions: in vivo; summary of the method: as §2
[27] = tested on: Rattus norvegicus; experiment: Drug metabolism in Sprague-Dawley rat pancreas assessed as (S)-4'-(3-carboxypropyloxy)-DADFT level at 300 umol/kg, sc after 1 hr by HPLC analysis; type: ADME, organism-based; conditions: in vivo; summary of the method: as §2
[28] = tested on: Rattus norvegicus; experiment: Iron clearing efficiency in bile duct cannulated Sprague-Dawley rat assessed as clearance of iron in bile at 300 umol/kg, po measured at 3 hrs intervals for up to 48 hrs relative to control; type: functional
Summary of the method: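 Non-iron-overloaded male Sprague-Dawley rats (400–450 g) with cannulated bile ducts received 300 µmol/kg po or sc. […] Bile was sampled every 3 h for up to 48 h and urine at 24 h intervals. ICE = (treated minus control iron excretion) / theoretical output (2:1 ligand:Fe) × 100 over 48 h. Mean ± SEM.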

[29] = tested on: Rattus norvegicus; experiment: Drug metabolism in Sprague-Dawley rat heart assessed as (S)-4'-(carboxymethoxy)-DADFT level at 300 umol/kg, sc after 1 hr by HPLC analysis; type: ADME, organism-based; conditions: in vivo; summary of the method: as §2
[30] = tested on: Rattus norvegicus; experiment: Drug metabolism in Sprague-Dawley rat kidney assessed as (S)-4'-(carboxymethoxy)-DADFT level at 300 umol/kg, sc after 8 hrs by HPLC analysis; type: ADME, organism-based; conditions: in vivo; summary of the method: as §2
[31] = tested on: Rattus norvegicus; experiment: Drug metabolism in Sprague-Dawley rat heart assessed as parent compound level at 300 umol/kg, sc after 0.5 hrs by HPLC analysis; type: ADME, organism-based; conditions: in vivo; summary of the method: as §2
[32] = tested on: Rattus norvegicus; experiment: Toxicity in Sprague-Dawley rat assessed as BUN level in blood at 384 umol/kg, po qd for 10 days; type: organism-based; conditions: in vivo, 240 h
Summary of the method: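 Male Sprague-Dawley rats (n=5, 375–400 g) with normal iron stores were housed in metabolic cages. Drug was given po as the monosodium salt, once daily for 10 days at 384 µmol/kg/day. Rats were fasted overnight, dosed in the morning, and fed about 3 h post-drug. They were euthanized on day 11, and blood was taken for serum chemistry including BUN. Age-matched untreated rats served as controls.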

[33] = tested on: Rattus norvegicus; experiment: Drug metabolism in Sprague-Dawley rat heart assessed as (S)-4'-(carboxymethoxy)-DADFT level at 300 umol/kg, sc after 2 to 8 hrs by HPLC analysis; type: ADME, organism-based; conditions: in vivo; summary of the method: as §2

C[C@]1(C(=O)O)CSC(c2ccc(OCCCCCCO)cc2O)=N1
Drug metabolism [1]: Not Active
Drug metabolism [2]: metabolite_notdetected
Activity [3]: Non-toxic
Drug metabolism [4]: metabolite_notdetected
Drug metabolism [5]: 161 nmol/g
Activity [6]: 90%
Drug metabolism [7]: metabolite_notdetected
Drug metabolism [8]: < 5 nmol/g
Drug metabolism [9]: metabolite_notdetected
concentration [10]: 23 µM
Activity [11]: Non-toxic
Drug metabolism [12]: 300 nmol/g
Drug metabolism [13]: 17 nmol/g
Drug metabolism [14]: 19 nmol/g
Activity [15]: 4%
Drug metabolism [16]: metabolite_notdetected
Drug metabolism [17]: metabolite_notdetected
Drug metabolism [18]: metabolite_notdetected
Drug metabolism [19]: metabolite_detected
Drug metabolism [20]: 156 nmol/g
Drug metabolism [21]: metabolite_detected
Ratio [22]: 2.2
Drug metabolism [23]: 46 nmol/g
Drug metabolism [24]: 201 nmol/g
Drug metabolism [25]: metabolite_detected
Drug metabolism [26]: metabolite_detected
Drug metabolism [27]: 23 nmol/g
Activity [28]: 96%
Drug metabolism [29]: 23 nmol/g
Drug metabolism [30]: 5 nmol/g
Drug metabolism [31]: 26 nmol/g
Activity [32]: 20 mg/dL
Drug metabolism [33]: metabolite_notdetected
